This is a sample that favours compounds with a hit; in the whole collection about 2.3% have one here.
TRPC6 inh – blocks the mouse TRPC6 cation channel. HEK293-TRPC6, membrane potential dye, ACh-evoked depolarization; hits give low values. AID 2553. B-score at 10 µM. hit rate 1.1% among 310,000;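 active = B-score under library mean minus 3 SD, initial fluorescence not abnormally high, positive integrated signal ratio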;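 note: B-score derived from integrated fluorescence ratio over the kinetic read; more negative B-score means stronger inhibition of depolarization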
TRPC4 agonist – activators of mouse TRPC4 channel; Q9QUQ5; HEK293 TRPC4beta/mu-opioid, Fluo4 calcium fluorescence; hits give high values; B-score at 10 µM; hit rate 0.49% among 310,000; AID 2237;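 active = B-score above 5 SD of library B-scores, and initial fluorescence ratio not above library mean plus 5 SD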;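 note: positive B-score marks a calcium rise read as TRPC4 activation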
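Assay system: HEK293 stable line with TRPC4beta plus mu-opioid receptor; schedule: 45 min room-temperature Fluo4 loading, 110 s read; technique: kinetic Fluo4 calcium fluorescence; evaluation: integrated baseline-normalised fluorescence ratio, converted to per-well B score; controls: buffer (low) and maximal DAMGO (high)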
TRPC4 inh – inhibitors of mouse TRPC4 channel. HEK293 TRPC4beta/mu-opioid, DAMGO-evoked Fluo4 calcium flux; hits give low values. B-score at 10 µM. hit rate 0.39% among 300,000;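 active = B-score over 3 SD under the library average, no early fluorescence shift, positive overall ratio signal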
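Test system – stable TRPC4beta/mu-opioid receptor HEK293 cells · Probe or stimulus – DAMGO, a submaximal dose followed by a maximal one · Dosing – one concentration per compound · Signal – Fluo4 calcium fluorescence by kinetic imaging, 5 s 1 Hz baseline · Evaluation – per-well B score of integrated baseline-normalized Fluo4 ratio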
TRPC4 potent – TRPC4 (mouse) allosteric potentiation | Q9QUQ5 | HEK293 TRPC4beta/mu-opioid, DAMGO EC20, Fluo-4 Ca2+ flux; hits give high values | B-score at 10 µM | hit rate 0.42% among 310,000 | AID 2227;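 active = B-score of calcium response area above 5 SD of library B-scores, with initial fluorescence ratio within 5 SD of library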;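 note: B-score of integrated fluorescence ratio over time as area under calcium response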
TRPC6 activator – activates the mouse TRPC6 cation channel | hit rate 0.13% among 310,000 | HEK293-TRPC6 membrane potential dye fluorescence; hits give high values | Q61143 | B-score at 10 µM;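 active = B-score of the integrated fluorescence ratio above library mean plus 3 SD, and starting fluorescence ratio within library mean plus 5 SD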;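 note: higher score means more depolarization so channel activation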
TRPC4 spec 2 – second selectivity test of TRPC6 inhibitors: effect on mouse TRPC4 | shares compounds with TRPC6 inh | HEK293 TRPC4/MOR, membrane potential dye fluorescence; channel activated by saturating DAMGO dose | inhibition, % at 10 µM | hit rate 42% among 920 | AID 2776;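 active = compounds whose fluorescence signal differed from control wells by over 3 SD, either direction, in both duplicate plates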
TRPC4 spec – tests whether TRPC6 inhibitors also affect mouse TRPC4 | shares compounds with TRPC6 inh | HEK293 TRPC4/mu-opioid, membrane potential fluorescence | activity change, negative = inhibition, % at 10 µM | hit rate 61% among 920;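 active = rise or fall in signal beyond 3 SD of buffer-only wells in both replicate plates, either sign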;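 note: integrated kinetic ratio of fluorescence range over baseline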
HEK293 MPD ctr 2-1 – parental HEK293 nonspecific activity of TRPC6 inhibitors, second screen; shares compounds with TRPC6 inh; parental HEK293 membrane potential dye fluorescence; maximal acetylcholine challenge after compound addition; signal change vs control, % at 10 µM; hit rate 31% among 920;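 active = membrane potential signal moving either way by over 3 SD of the maximum-effect control, in both duplicate plates, meaning non-specific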
HEK293 MPD ctr-1 – parental HEK293 nonspecific activity of TRPC6 inhibitors | AID 2780 | hit rate 60% among 920 | parental HEK293 membrane potential dye fluorescence | shares compounds with TRPC6 inh | membrane potential signal change, % at 10 µM;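 active = membrane potential signal shifting up or down by more than 3 SD of buffer-only wells, on both duplicate plates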
HEK293 MPD ctr-2 – checks TRPC6 modulator effects in parental HEK293 cells | shares compounds with TRPC6 inh | membrane potential dye fluorescence | membrane potential signal change, % at 10 µM | hit rate 51% among 2,400;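 active = membrane potential signal moves up or down beyond 5 SD from buffer-only wells, on both duplicate plates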
HEK293 MPD ctr 2-2 – second check of TRPC6 modulator effects in parental HEK293 cells. shares compounds with TRPC6 inh. membrane potential dye fluorescence; after compound, maximal acetylcholine stimulation. inhibition, % at 10 µM. hit rate 14% among 2,400. AID 488926;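 active = membrane potential signal drops by more than 5 SD from the mean control signal, in both duplicate plates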;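 note: plate controls were acetylcholine ECmax control wells for no effect and buffer only wells for full effect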
TRPC4 ctr mod – mouse TRPC4 off-target activity of TRPC6 modulators; percent change from control (negative = decrease, positive = increase), % at 10 µM; HEK293 TRPC4/mu-opioid, membrane potential fluorescence; AID 488927; shares compounds with TRPC6 inh; hit rate 69% among 2,400;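 active = membrane potential signal moved up or down beyond 5 SD of buffer control wells, in both duplicate plates, actives on both sides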;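 note: plate controls were assay buffer wells for no effect and DAMGO maximal-effect wells for full effect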
TRPC4/MOR inh 2 – mouse TRPC4 off-target activity of TRPC6 modulators, second screen | shares compounds with TRPC6 inh | HEK293 TRPC4/mu-opioid, membrane potential dye fluorescence; stimulated with maximal-effect DAMGO | inhibition, % at 10 µM | hit rate 55% among 2,400 | AID 488928;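 active = drop in membrane potential signal beyond 5 SD of the control wells in both duplicate plates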;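 note: TRPC4 counter screen for TRPC6 hits run under conditions tuned for TRPC6 not TRPC4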
TRPC6 block conf – mouse TRPC6 inhibitor confirmation; shares compounds with TRPC6 inh; HEK293-TRPC6, membrane potential dye, ACh-evoked depolarization; inhibition, % at 10 µM; hit rate 43% among 3,300;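 active = fluorescence ratio falls more than 5 SD below the full-stimulation control mean, in both duplicate runs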;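 note: integrated fluorescence ratio of peak minus minimum over baseline after agonist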
TRPC6 act conf – mouse TRPC6 activator confirmation; shares compounds with TRPC6 inh; HEK293-TRPC6 membrane potential dye fluorescence, FDSS; activation, % at 10 µM; hit rate 11% among 2,800;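 active = ratio signal rise beyond 5 SD above unstimulated control wells' mean, seen in both duplicate runs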;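 note: plate controls were buffer EC0 wells for no effect and acetylcholine ECmax response for full effect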
* hit, by the source's call; i = inactive; x = no result given.

SMILES	TRPC6 inh	TRPC4 agonist	TRPC4 inh	TRPC4 potent	TRPC6 activator	HEK293 MPD ctr-2	HEK293 MPD ctr 2-2	TRPC4 ctr mod	TRPC4/MOR inh 2	TRPC6 block conf	TRPC6 act conf	others
CC1(C)NC(=O)N(CC(O)CN(c2ccccc2)S(=O)(=O)c2ccc([N+](=O)[O-])cc2)C1=O (stereo not drawn)	i	i	i	i	i	x	x	x	x	x	x
O=C(COC(=O)CNS(=O)(=O)c1ccc2ccccc2c1)Nc1ccccc1Sc1ccccc1	i	i	i	i	i	x	x	x	x	x	x
COC(=O)c1ccc(CN2CCC(Oc3ccc(C(=O)N4CCCCC4)cc3)CC2)cc1	-5.72*	i	i	i	i	139.5%*	i	15.0%*	i	45.5%*	x
CCOC(=O)c1ccccc1NC(=O)COC(=O)C1CCCC1	-8.1*	i	i	i	14.1*	137.0%*	i	32.5%*	i	57.5%*	118.0%*
Cc1cccc(OCC(=O)NCc2ccc(F)cc2)c1	i	i	i	i	i	x	x	x	x	x	x
Cc1cc(C)cc(OCC(=O)N/N=C\c2cn(C)nc2C)c1	i	i	i	i	i	x	x	x	x	x	x
C/C(=N\NC(=O)c1ccc(CN2CCc3ccccc3C2)cc1)c1ccccc1O	i	i	i	i	i	x	x	x	x	x	x
COc1ccc(CCC(C)NCC(C)c2ccccc2)cc1 (stereo not drawn)	i	i	i	i	i	x	x	x	x	x	x
CCOc1ccc2c(c1)-c1c(ssc1=S)C(C)(C)N2	-5.34*	i	i	i	i	i	i	-21.5%*	63.5%*	i	i
CS(=O)(=O)N(CC(=O)N1CCc2ccccc2C1)Cc1ccccc1	-6.53*	i	i	i	i	i	i	12.0%*	i	i	x
COc1ccc(C(CCN2CCCCC2)c2c(OC)cc(OC)c3c(-c4ccccc4)cc(=O)oc23)cc1 (stereo not drawn)	i	i	i	i	i	x	x	x	x	x	x
N#C/C(=N\Nc1cccc([N+](=O)[O-])c1)C(=O)c1ccc(Br)cc1	-7.34*	i	-6*	i	i	x	x	x	x	78.6%*	i	TRPC4 spec 2=53.0%*;TRPC4 spec=i;HEK293 MPD ctr 2-1=i;HEK293 MPD ctr-1=-156.5%*
CCCN(CC1CC1)C(=O)CCc1nnc(CCc2c[nH]c3ccccc23)o1	-6.8*	i	i	i	i	x	x	x	x	i	i	TRPC4 spec 2=i;TRPC4 spec=2.7%*;HEK293 MPD ctr 2-1=i;HEK293 MPD ctr-1=0.9%*
O=C(NCc1ccc(F)cc1)C1CCN(S(=O)(=O)c2cccc3nonc23)CC1	i	i	i	i	i	x	x	x	x	x	x
O=C(Nc1ccccc1Cl)N1CCCN(c2nc(-c3ccccc3)ns2)CC1	-5.1*	i	i	i	i	i	i	i	i	i	i
CCOC(=O)C[C@H]1c2ccc(C(F)(F)F)cc2S(=O)(=O)N1C(C)(C)C	i	i	x	i	i	x	x	x	x	x	x
CCN(CC)CCN(C(=O)C1=COCCO1)c1nc2c(OC)ccc(OC)c2s1	-5.41*	i	i	i	i	-104.0%*	i	-26.0%*	69.0%*	i	i
CCCCCCOc1ccc(N2C(=O)CC(N3CCN(CCN=CC4=C(O)CC(C)(C)CC4=O)CC3)C2=O)cc1 (stereo not drawn)	i	i	i	i	i	x	x	x	x	x	x
Cc1ccc(Nc2nc(NCCO)c3ccccc3n2)cc1C	-6.54*	i	i	i	i	i	77.0%*	-16.5%*	86.0%*	79.0%*	i
O=C1c2ccccc2CN1Cc1ccccc1	i	i	i	i	i	x	x	x	x	x	x
CCOC(=O)COc1c(/C=N\O)cc(Cl)cc1OC	i	i	i	i	i	x	x	x	x	x	x
O=C(OCCN1CCCC1)C1(c2ccccc2)CCCC1	-8*	i	i	i	i	x	x	x	x	63.6%*	x	TRPC4 spec 2=i;TRPC4 spec=9.8%*;HEK293 MPD ctr 2-1=15.5%*;HEK293 MPD ctr-1=12.6%*
O=C(NC1=NCCS1)C1CC(=O)N(c2ccc(Cl)cc2)C1 (stereo not drawn)	i	i	i	i	i	x	x	x	x	x	x
COc1cc(NC2=Nc3cccc4cccc2c34)cc(OC)c1OC	-5.07*	i	i	i	i	i	i	i	32.5%*	i	i
COc1ccc(-c2cc(C)no2)cc1S(=O)(=O)N1CCOc2ccc(C)cc21	i	i	i	i	i	x	x	x	x	x	x
CCC(C(=O)NC1CCCCC1)n1c(SCc2ccccc2F)nc2ccncc21 (stereo not drawn)	-5.23*	i	i	i	i	i	i	i	i	i	i
Cc1cc(C)n2[nH]c(=O)c(N=Nc3ccc(S(N)(=O)=O)cc3)c2n1	-14.6*	i	i	i	i	-397.0%*	102.0%*	-59.5%*	68.5%*	79.0%*	i
O=C(NNc1ccccc1)/C(=C\c1cccnc1)NC(=O)c1ccccc1	i	i	i	i	i	x	x	x	x	x	x
C[n+]1ccccc1COc1ccc(C(C)(C)C)cc1	-5.1*	i	i	i	i	i	i	i	i	i	i
Cn1nc([N+](=O)[O-])nc1N1CCN(c2ccc(F)cc2)CC1	-7*	i	i	i	i	x	x	x	x	i	i	TRPC4 spec 2=i;TRPC4 spec=i;HEK293 MPD ctr 2-1=i;HEK293 MPD ctr-1=i

Screens (PubChem)
